According to ChEMBL document CHEMBL3400039, “Design, synthesis and in vitro cell-based evaluation of the anti-cancer activities of hispolon analogs” (Bioorg Med Chem, 2015):
Active and inactive are the calls of the source. The calls are words filed in the database; no cut-off is given here.

Tests used:
HEK293 [1] = test: Cytotoxicity against HEK293 cells expressing pcDNA3.1 at 100 uM after 72 hrs by MTT assay; assay type: cell-based; conditions: human, hek293, 72 h
How it was run: (§1)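 Cells kept as adherent monolayers in DMEM with 10% FBS, 37°C, 5% CO2. Trypsin-harvested, seeded at 5 × 10^3 cells/well, then exposed to compound at 0.1 to 100 µM for 72 h. MTT (4 mg/ml) added for 4 h, formazan dissolved in DMSO, absorbance read at 570 nm. At least three experiments, each in triplicate; mean±SD.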

MDA-MB-231 [2] = test: Cytotoxicity against human MDA-MB-231 cells at 100 uM after 72 hrs by MTT assay; assay type: functional, cell-based; how it was run: as §1
MDCK [3] = test: Cytotoxicity against MDCK cells at 100 uM after 72 hrs by MTT assay; assay type: cell-based, Canis lupus familiaris; conditions: dog; how it was run: as §1
HCT-116 = test: Cytotoxicity against human HCT116 cells at 100 uM after 72 hrs by MTT assay; assay type: functional, cell-based; how it was run: as §1
DU-145 [4] = test: Cytotoxicity against human DU145 cells at 100 uM after 72 hrs by MTT assay; assay type: functional, cell-based; how it was run: as §1
[5] = Cytotoxicity against mouse NIH/3T3 cells at 100 uM after 72 hrs by MTT assay; assay type: cell-based; conditions: nih3t3, 72 h; how it was run: as §1
PC-3 = test: Cytotoxicity against human PC3 cells at 100 uM after 72 hrs by MTT assay; assay type: functional, cell-based; how it was run: as §1
MCF7 [6] = test: Cytotoxicity against human MCF7 cells at 100 uM after 72 hrs by MTT assay; assay type: functional, cell-based; how it was run: as §1
S1 = test: Cytotoxicity against human S1 cells at 100 uM after 72 hrs by MTT assay; assay type: functional, cell-based; how it was run: as §1
HEK293 [7] = test: Cytotoxicity against HEK293 cells expressing ABCB1 after 72 hrs by MTT assay; assay type: functional, cell-based; conditions: Homo sapiens, HEK293, 72 h; how it was run: as §1
MDA-MB-231 [8] = test: Cytotoxicity against human MDA-MB-231 cells after 72 hrs by MTT assay; assay type: functional, cell-based; conditions: MDA-MB-231, 72 h; how it was run: as §1
HEK293 [9] = test: Resistance index, ratio of IC50 for HEK293 cells expressing ABCB1 to IC50 for HEK293 cells expressing pcDNA3.1; parameters: species or system Homo sapiens
How it was run: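 Fold resistance is the IC50 in P-glycoprotein-overexpressing HEK293/ABCB1 cells divided by the IC50 in empty-vector HEK293/pcDNA3.1 cells. IC50s from the 72 h MTT assay; paclitaxel was the positive-control ABCB1 substrate.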

[10] = Cytotoxicity against mouse NIH/3T3 cells after 72 hrs by MTT assay; assay type: cell-based; conditions: NIH3T3, 72 h; how it was run: as §1
[11] = Cytotoxicity against human S1 cells after 72 hrs by MTT assay; assay type: functional, cell-based; conditions: S1, 72 h; how it was run: as §1
HEK293 [12] = test: Cytotoxicity against HEK293 cells expressing pcDNA3.1 after 72 hrs by MTT assay; assay type: cell-based; conditions: Homo sapiens, HEK293, 72 h; how it was run: as §1
DU-145 [13] = test: Cytotoxicity against human DU145 cells after 72 hrs by MTT assay; assay type: functional, cell-based; conditions: DU-145, 72 h; how it was run: as §1
[14] = Cytotoxicity against human HCT116 cells after 72 hrs by MTT assay; assay type: functional, cell-based; conditions: HCT-116, 72 h; how it was run: as §1
MDCK [15] = test: Cytotoxicity against MDCK cells after 72 hrs by MTT assay; assay type: cell-based; conditions: Canis lupus familiaris; how it was run: as §1
[16] = Cytotoxicity against human PC3 cells after 72 hrs by MTT assay; assay type: functional, cell-based; conditions: PC-3, 72 h; how it was run: as §1
MCF7 [17] = test: Cytotoxicity against human MCF7 cells after 72 hrs by MTT assay; assay type: functional, cell-based; conditions: MCF7, 72 h; how it was run: as §1

SMILES | Activity (HEK293 [1]) | Activity (MDA-MB-231 [2]) | Activity (MDCK [3]) | Activity (HCT-116) | Activity (DU-145 [4]) | Activity [5] | Activity (PC-3) | Activity (MCF7 [6]) | Activity (S1) | IC50 (HEK293 [7]) | IC50 (MDA-MB-231 [8]) | Ratio IC50 (HEK293 [9]) | IC50 [10] | IC50 [11] | IC50 (HEK293 [12]) | IC50 (DU-145 [13]) | IC50 [14] | IC50 (MDCK [15]) | IC50 [16] | IC50 (MCF7 [17])
COc1ccc(CCc2cc(C)no2)cc1 | Non-toxic | inactive | Non-toxic | inactive | inactive | Non-toxic | inactive | inactive | inactive | – | – | – | – | – | – | – | – | – | – | –
COc1cc(/C=C/c2cc(C)no2)ccc1O | – | – | – | – | – | – | – | – | – | 41.3 µM | 34.6 µM | 1.1 | > 100 µM | 50.5 µM | 36.2 µM | 28.9 µM | 33.4 µM | 29.8 µM | 20.9 µM | –
COc1ccc(/C=C/c2cc(C)n[nH]2)cc1 | – | – | – | – | – | – | – | – | – | 16.5 µM | 10.7 µM | 1.3 | 19.9 µM | 8.4 µM | 12.9 µM | – | 9.4 µM | – | 8.9 µM | 9.7 µM
CC(=O)CC(=O)/C=C/c1ccc(O)cc1 | – | – | – | – | – | – | – | – | – | 11.6 µM | 6.8 µM | 1.1 | 18.9 µM | 10.6 µM | – | 8.8 µM | 36.5 µM | 30.6 µM | 20.2 µM | –
COc1ccc(CCC(=O)CC(C)=O)cc1OC | Non-toxic | inactive | Non-toxic | inactive | inactive | Non-toxic | inactive | inactive | inactive | – | – | – | – | – | – | – | – | – | – | –
COc1ccc(CCc2cc(C)n[nH]2)cc1OC | Non-toxic | inactive | Non-toxic | inactive | inactive | Non-toxic | inactive | inactive | inactive | – | – | – | – | – | – | – | – | – | – | –
COc1cc(CCc2cc(C)n[nH]2)ccc1O | Non-toxic | inactive | Non-toxic | inactive | inactive | Non-toxic | inactive | inactive | inactive | – | – | – | – | – | – | – | – | – | – | –
COc1ccc(CCc2cc(C)n[nH]2)cc1 | Non-toxic | inactive | Non-toxic | inactive | inactive | Non-toxic | inactive | inactive | inactive | – | – | – | – | – | – | – | – | – | – | –
Cc1cc(/C=C/c2ccc(O)cc2)[nH]n1 | – | – | – | – | – | – | – | – | – | 68.9 µM | 23.2 µM | 0.9 | 59.2 µM | 32.9 µM | 77.4 µM | – | 38.8 µM | 80 µM | 48.1 µM | –
COc1cc(CCc2cc(C)no2)ccc1O | Non-toxic | inactive | Non-toxic | inactive | inactive | Non-toxic | inactive | inactive | inactive | – | – | – | – | – | – | – | – | – | – | –
COc1ccc(CCC(=O)CC(C)=O)cc1 | Non-toxic | inactive | Non-toxic | inactive | inactive | Non-toxic | inactive | inactive | inactive | – | – | – | – | – | – | – | – | – | – | –
COc1cc(/C=C/c2cc(C)[nH]n2)ccc1O | – | – | – | – | – | – | – | – | – | 45.2 µM | 67 µM | 0.9 | 66.3 µM | 29.4 µM | 47.7 µM | 32.2 µM | 78.8 µM | 35.4 µM | 16.5 µM | –
Cc1cc(/C=C/c2ccc(O)c(O)c2)[nH]n1 | – | – | – | – | – | – | – | – | – | 39.4 µM | – | 1.3 | 88.4 µM | 55.3 µM | 29.7 µM | 33.1 µM | – | > 100 µM | 23.2 µM | –
